ChEMBL document CHEMBL2346629, “Discovery and characterization of novel allosteric FAK inhibitors” (Eur J Med Chem, 2013)

Columns and labels:
[1] = target: Proto-oncogene tyrosine-protein kinase Src (Homo sapiens) (UniProt P12931); experiment: Inhibition of c-Src (unknown origin) using [gamma-33P]ATP assessed as residual activity at 3 uM
[2] = target: Fibroblast growth factor receptor 2 (Homo sapiens) (UniProt P21802); experiment: Inhibition of FGFR2 (unknown origin) using [gamma-33P]ATP assessed as residual activity at 3 uM
Outline: (§1)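 Reaction Biology HotSpot radiometric profiling panel of 288 kinases (261 wild-type, 27 mutant). Kinase activity was read out by incorporation of [γ-33P]ATP.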

[3] = target: Casein kinase I isoform gamma-2 (Homo sapiens) (UniProt P78368); experiment: Inhibition of CK1g2 (unknown origin) using [gamma-33P]ATP assessed as residual activity at 3 uM; outline: as §1
[4] = target: Homeodomain-interacting protein kinase 1 (Homo sapiens) (UniProt Q86Z02); experiment: Inhibition of HIPK1 (unknown origin) using [gamma-33P]ATP assessed as residual activity at 3 uM
Outline: (§2)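 Radiometric kinase profiling service covering 288 kinases (261 wild-type, 27 mutant). Inhibition was read as incorporation from [γ-³³P]ATP.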

[5] = target: Vascular endothelial growth factor receptor 1 (Homo sapiens) (UniProt P17948); experiment: Inhibition of FLT1 (unknown origin) using [gamma-33P]ATP assessed as residual activity at 3 uM; outline: as §1
[6] = target: Ribosomal protein S6 kinase beta-1 (Homo sapiens) (UniProt P23443); experiment: Inhibition of P70S6K (unknown origin) using [gamma-33P]ATP assessed as residual activity at 3 uM
[7] = target: Ephrin type-A receptor 3 (Homo sapiens) (UniProt P29320); experiment: Inhibition of EPHA3 (unknown origin) using [gamma-33P]ATP assessed as residual activity at 3 uM; outline: as §1
[8] = target: Death-associated protein kinase 2 (Homo sapiens) (UniProt Q9UIK4); experiment: Inhibition of DAPK2 (unknown origin) using [gamma-33P]ATP assessed as residual activity at 3 uM; outline: as §1
[9] = target: SRSF protein kinase 2 (Homo sapiens) (UniProt P78362); experiment: Inhibition of SRPK2 (unknown origin) using [gamma-33P]ATP assessed as residual activity at 3 uM
[10] = target: Mitogen-activated protein kinase 9 (Homo sapiens) (UniProt P45984); experiment: Inhibition of JNK2a2 (unknown origin) using [gamma-33P]ATP assessed as residual activity at 3 uM; outline: as §2
[11] = target: 3-phosphoinositide-dependent protein kinase 1 (Homo sapiens) (UniProt O15530); experiment: Inhibition of PDK1 (unknown origin) using [gamma-33P]ATP assessed as residual activity at 3 uM
[12] = target: Serine/threonine-protein kinase STK11 (Homo sapiens) (UniProt Q15831); experiment: Inhibition of LKB1 (unknown origin) using [gamma-33P]ATP assessed as residual activity at 3 uM; outline: as §2
[13] = target: Casein kinase I isoform epsilon (Homo sapiens) (UniProt P49674); experiment: Inhibition of CK1epsilon (unknown origin) using [gamma-33P]ATP assessed as residual activity at 3 uM; outline: as §1
[14] = target: Serine/threonine-protein kinase Sgk1 (Homo sapiens) (UniProt O00141); experiment: Inhibition of SGK1 (unknown origin) using [gamma-33P]ATP assessed as residual activity at 3 uM
[15] = target: Fibroblast growth factor receptor 1 (Homo sapiens) (UniProt P11362); experiment: Inhibition of FGFR1 (unknown origin) using [gamma-33P]ATP assessed as residual activity at 3 uM; outline: as §1
[16] = target: Tyrosine-protein kinase ITK/TSK (Homo sapiens) (UniProt Q08881); experiment: Inhibition of ITK (unknown origin) using [gamma-33P]ATP assessed as residual activity at 3 uM; outline: as §2
[17] = target: Testis-specific serine/threonine-protein kinase 1 (Homo sapiens) (UniProt Q9BXA7); experiment: Inhibition of STK22D (unknown origin) using [gamma-33P]ATP assessed as residual activity at 3 uM
[18] = tested on: Platelet-derived growth factor receptor alpha (Homo sapiens), P16234 [D842V]; experiment: Inhibition of PDGFRa D842V mutant (unknown origin) using [gamma-33P]ATP assessed as residual activity at 3 uM
[19] = target: Dual specificity protein kinase CLK4 (Homo sapiens) (UniProt Q9HAZ1); experiment: Inhibition of CLK4 (unknown origin) using [gamma-33P]ATP assessed as residual activity at 3 uM; outline: as §1
[20] = target: Serine/threonine-protein kinase SIK2 (Homo sapiens) (UniProt Q9H0K1); experiment: Inhibition of SIK2 (unknown origin) using [gamma-33P]ATP assessed as residual activity at 3 uM
[21] = target: Serine/threonine-protein kinase BRSK1 (Homo sapiens) (UniProt Q8TDC3); experiment: Inhibition of BRSK1 (unknown origin) using [gamma-33P]ATP assessed as residual activity at 3 uM
Outline: (§3)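 Radiometric profiling across 288 kinases (261 wild-type, 27 mutant), run as an outsourced service. Inhibition read out as [gamma-33P]ATP incorporation into substrate.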

[22] = target: Serine/threonine-protein kinase DCLK2 (Homo sapiens) (UniProt Q8N568); experiment: Inhibition of DCAMKL2 (unknown origin) using [gamma-33P]ATP assessed as residual activity at 3 uM; outline: as §1
[23] = tested on: Epidermal growth factor receptor (Homo sapiens), P00533 [L861R,T790M]; experiment: Inhibition of EGFR […] double mutant (unknown origin) using [gamma-33P]ATP assessed as residual activity at 3 uM; type: protein assay; outline: as §1
[24] = target: Serine/threonine-protein kinase Nek9 (Homo sapiens) (UniProt Q8TD19); experiment: Inhibition of NEK9 (unknown origin) using [gamma-33P]ATP assessed as residual activity at 3 uM
[25] = tested on: Platelet-derived growth factor receptor alpha (Homo sapiens), P16234 [V561D]; experiment: Inhibition of PDGFRa V561D mutant (unknown origin) using [gamma-33P]ATP assessed as residual activity at 3 uM
[26] = target: Calcium/calmodulin-dependent protein kinase type 1 (Homo sapiens) (UniProt Q14012); experiment: Inhibition of CAMK1a (unknown origin) using [gamma-33P]ATP assessed as residual activity at 3 uM; outline: as §3
[27] = tested on: Mast/stem cell growth factor receptor Kit (Homo sapiens), P10721 [D816H]; experiment: Inhibition of c-Kit D816H mutant (unknown origin) using [gamma-33P]ATP assessed as residual activity at 3 uM
[28] = target: Ribosomal protein S6 kinase alpha-2 (Homo sapiens) (UniProt Q15349); experiment: Inhibition of RSK3 (unknown origin) using [gamma-33P]ATP assessed as residual activity at 3 uM
[29] = target: Serine/threonine-protein kinase BRSK2 (Homo sapiens) (UniProt Q8IWQ3); experiment: Inhibition of BRSK2 (unknown origin) using [gamma-33P]ATP assessed as residual activity at 3 uM; outline: as §3
[30] = target: Calcium/calmodulin-dependent protein kinase type II subunit beta (Homo sapiens) (UniProt Q13554); experiment: Inhibition of CAMK2b (unknown origin) using [gamma-33P]ATP assessed as residual activity at 3 uM; outline: as §3
[31] = target: Serine/threonine-protein kinase PAK 4 (Homo sapiens) (UniProt O96013); experiment: Inhibition of PAK4 (unknown origin) using [gamma-33P]ATP assessed as residual activity at 3 uM
Chain of Serine/threonine-protein kinase PAK 4 (Homo sapiens) (O96013 whole entry, looked up): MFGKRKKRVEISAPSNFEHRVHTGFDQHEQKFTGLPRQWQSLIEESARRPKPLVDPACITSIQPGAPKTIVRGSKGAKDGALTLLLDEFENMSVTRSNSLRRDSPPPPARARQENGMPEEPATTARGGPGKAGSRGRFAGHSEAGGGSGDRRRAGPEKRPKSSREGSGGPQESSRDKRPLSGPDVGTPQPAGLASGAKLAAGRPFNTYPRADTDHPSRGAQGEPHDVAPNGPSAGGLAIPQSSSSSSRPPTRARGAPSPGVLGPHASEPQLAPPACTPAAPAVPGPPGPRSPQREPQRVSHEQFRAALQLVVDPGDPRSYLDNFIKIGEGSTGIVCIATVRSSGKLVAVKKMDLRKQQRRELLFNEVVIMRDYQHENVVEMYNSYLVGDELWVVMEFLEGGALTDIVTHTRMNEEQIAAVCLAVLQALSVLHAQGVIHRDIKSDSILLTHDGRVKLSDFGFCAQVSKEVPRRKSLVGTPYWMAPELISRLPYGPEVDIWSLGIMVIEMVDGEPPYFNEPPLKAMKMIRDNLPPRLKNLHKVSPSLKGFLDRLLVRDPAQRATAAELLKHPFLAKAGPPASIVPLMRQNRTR

Chain of SRSF protein kinase 2 (Homo sapiens) (P78362 whole entry, looked up): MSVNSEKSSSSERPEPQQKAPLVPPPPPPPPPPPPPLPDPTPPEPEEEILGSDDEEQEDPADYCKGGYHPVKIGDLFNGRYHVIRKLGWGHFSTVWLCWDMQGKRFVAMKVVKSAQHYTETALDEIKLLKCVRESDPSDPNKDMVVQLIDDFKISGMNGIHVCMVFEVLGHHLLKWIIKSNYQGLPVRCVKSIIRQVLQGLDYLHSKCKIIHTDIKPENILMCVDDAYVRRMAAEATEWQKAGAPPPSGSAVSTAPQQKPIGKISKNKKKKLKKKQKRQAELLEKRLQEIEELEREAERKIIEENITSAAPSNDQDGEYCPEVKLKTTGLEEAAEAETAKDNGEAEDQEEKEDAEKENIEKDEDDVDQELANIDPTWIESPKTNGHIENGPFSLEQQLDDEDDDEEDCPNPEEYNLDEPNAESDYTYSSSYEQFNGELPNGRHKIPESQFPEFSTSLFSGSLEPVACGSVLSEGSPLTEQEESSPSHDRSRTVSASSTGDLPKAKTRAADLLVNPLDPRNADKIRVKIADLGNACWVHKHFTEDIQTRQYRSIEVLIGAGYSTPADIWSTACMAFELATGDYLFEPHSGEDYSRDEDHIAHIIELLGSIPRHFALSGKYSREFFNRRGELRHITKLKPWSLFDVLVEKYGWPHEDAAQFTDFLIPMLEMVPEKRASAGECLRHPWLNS
Chain of Homeodomain-interacting protein kinase 1 (Homo sapiens) (Q86Z02 whole entry, looked up): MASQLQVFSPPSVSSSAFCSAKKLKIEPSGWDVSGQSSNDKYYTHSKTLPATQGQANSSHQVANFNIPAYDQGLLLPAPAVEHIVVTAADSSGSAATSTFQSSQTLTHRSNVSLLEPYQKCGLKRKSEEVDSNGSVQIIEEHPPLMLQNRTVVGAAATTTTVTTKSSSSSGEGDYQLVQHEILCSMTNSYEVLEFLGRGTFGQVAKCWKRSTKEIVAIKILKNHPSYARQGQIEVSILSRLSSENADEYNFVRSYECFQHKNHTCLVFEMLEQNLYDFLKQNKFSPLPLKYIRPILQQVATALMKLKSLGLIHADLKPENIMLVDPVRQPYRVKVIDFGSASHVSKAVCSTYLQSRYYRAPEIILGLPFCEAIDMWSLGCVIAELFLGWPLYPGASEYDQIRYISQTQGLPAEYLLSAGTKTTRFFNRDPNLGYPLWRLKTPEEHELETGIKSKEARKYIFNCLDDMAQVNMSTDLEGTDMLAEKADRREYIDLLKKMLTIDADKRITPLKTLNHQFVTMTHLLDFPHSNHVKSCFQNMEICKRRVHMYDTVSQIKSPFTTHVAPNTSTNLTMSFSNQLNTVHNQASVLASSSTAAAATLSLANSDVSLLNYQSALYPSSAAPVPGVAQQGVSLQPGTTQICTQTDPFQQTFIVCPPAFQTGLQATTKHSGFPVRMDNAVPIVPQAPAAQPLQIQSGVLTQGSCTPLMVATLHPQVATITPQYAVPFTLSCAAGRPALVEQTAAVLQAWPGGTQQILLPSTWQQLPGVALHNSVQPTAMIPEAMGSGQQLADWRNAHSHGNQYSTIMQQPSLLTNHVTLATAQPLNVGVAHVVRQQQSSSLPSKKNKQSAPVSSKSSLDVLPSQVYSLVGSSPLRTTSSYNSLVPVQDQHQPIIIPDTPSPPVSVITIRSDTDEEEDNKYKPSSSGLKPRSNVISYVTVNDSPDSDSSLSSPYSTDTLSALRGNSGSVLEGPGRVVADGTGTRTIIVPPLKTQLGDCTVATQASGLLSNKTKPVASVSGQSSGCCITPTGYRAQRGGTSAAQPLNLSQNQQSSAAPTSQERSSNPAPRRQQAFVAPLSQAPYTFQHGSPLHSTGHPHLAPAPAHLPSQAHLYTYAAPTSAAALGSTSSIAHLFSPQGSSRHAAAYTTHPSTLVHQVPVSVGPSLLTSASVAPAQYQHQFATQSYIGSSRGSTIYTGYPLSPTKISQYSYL
Chain of Serine/threonine-protein kinase SIK2 (Homo sapiens) (Q9H0K1 whole entry, looked up): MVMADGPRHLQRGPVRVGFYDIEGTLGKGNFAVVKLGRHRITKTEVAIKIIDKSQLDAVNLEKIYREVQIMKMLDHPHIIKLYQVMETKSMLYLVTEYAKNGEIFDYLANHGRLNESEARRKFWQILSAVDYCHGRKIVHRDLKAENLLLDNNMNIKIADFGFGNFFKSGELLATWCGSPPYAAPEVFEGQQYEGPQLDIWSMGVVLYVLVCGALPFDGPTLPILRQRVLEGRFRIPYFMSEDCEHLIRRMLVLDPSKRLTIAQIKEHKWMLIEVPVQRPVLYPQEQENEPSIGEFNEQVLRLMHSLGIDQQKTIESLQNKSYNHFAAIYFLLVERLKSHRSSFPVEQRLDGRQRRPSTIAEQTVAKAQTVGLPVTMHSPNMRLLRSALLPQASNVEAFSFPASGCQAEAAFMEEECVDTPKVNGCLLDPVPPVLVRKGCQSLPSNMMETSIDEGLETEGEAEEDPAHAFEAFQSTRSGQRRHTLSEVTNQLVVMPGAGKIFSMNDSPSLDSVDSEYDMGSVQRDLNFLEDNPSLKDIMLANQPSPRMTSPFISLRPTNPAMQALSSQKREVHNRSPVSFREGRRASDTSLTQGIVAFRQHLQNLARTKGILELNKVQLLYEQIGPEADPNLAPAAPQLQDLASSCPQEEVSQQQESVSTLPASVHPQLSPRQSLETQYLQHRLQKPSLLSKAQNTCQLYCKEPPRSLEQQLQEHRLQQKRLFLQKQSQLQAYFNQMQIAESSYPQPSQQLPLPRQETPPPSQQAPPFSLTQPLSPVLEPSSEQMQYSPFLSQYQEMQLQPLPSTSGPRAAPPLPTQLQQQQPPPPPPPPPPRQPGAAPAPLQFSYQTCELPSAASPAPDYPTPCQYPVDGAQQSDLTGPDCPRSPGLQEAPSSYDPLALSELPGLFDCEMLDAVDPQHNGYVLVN
Chain of Fibroblast growth factor receptor 1 (Homo sapiens) (P11362 22-822 limits assumed): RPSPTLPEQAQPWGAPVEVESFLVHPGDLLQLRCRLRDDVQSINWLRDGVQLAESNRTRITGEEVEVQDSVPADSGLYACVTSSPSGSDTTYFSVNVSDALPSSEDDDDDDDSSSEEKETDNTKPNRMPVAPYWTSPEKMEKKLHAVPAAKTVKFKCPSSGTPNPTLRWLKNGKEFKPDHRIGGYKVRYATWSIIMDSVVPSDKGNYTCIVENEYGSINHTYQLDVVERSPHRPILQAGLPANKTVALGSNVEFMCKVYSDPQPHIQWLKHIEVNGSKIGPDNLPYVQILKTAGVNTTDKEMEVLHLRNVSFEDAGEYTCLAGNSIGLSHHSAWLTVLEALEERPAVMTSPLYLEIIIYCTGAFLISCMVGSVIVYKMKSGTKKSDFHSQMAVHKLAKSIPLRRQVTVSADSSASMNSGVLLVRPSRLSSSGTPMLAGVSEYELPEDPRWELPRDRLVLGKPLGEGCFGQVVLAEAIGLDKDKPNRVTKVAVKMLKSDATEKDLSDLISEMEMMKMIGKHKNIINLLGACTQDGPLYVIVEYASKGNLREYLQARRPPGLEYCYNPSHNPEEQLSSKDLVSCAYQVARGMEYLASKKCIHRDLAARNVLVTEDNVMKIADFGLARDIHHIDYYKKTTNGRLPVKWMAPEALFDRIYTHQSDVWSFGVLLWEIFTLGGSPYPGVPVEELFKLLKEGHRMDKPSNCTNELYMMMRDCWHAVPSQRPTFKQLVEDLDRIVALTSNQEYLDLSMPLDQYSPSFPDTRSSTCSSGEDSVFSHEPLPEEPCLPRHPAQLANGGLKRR
Chain of Tyrosine-protein kinase ITK/TSK (Homo sapiens) (Q08881 whole entry): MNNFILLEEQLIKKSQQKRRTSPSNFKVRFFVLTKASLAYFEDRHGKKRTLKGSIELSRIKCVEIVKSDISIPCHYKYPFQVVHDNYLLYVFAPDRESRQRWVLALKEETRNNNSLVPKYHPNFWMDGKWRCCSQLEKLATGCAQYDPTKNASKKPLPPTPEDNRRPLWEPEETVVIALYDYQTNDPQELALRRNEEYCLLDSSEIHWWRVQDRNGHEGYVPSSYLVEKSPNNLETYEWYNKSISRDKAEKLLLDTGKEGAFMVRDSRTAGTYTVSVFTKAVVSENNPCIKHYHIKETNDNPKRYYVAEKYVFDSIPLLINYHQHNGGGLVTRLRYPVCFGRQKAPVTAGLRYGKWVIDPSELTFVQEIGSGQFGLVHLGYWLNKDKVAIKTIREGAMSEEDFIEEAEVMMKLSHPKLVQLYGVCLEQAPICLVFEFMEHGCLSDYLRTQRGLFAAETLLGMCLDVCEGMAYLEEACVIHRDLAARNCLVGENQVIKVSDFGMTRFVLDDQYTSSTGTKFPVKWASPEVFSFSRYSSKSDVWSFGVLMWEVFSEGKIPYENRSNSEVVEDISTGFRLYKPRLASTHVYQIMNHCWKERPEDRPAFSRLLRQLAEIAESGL

`CCc1ccc(-c2ccc3c(c2)-c2[nH]ncc2S(=O)(=O)N3C)cc1` was tested, and the Activity [1] was 58%, the Activity [2] was 87% and the Activity [3] was 101%. It also gave an Activity [4] of 104%, an Activity [5] of 89% and an Activity [6] of 95%. The Activity [7] was 97%, the Activity [8] was 102% and the Activity [9] was 102%. For the same molecule, the Activity [10] was 98%, the Activity [11] was 95% and the Activity [12] was 98%. For the same molecule, the Activity [13] was 96%, the Activity [14] was 82% and the Activity [15] was 95%. It also gave an Activity [16] of 88%, an Activity [17] of 87% and an Activity [18] of 26%. It also gave an Activity [19] of 51%, an Activity [20] of 103% and an Activity [21] of 93%. It also gave an Activity [22] of 101%, an Activity [23] of 102% and an Activity [24] of 78%. The Activity [25] was 81%, the Activity [26] was 91% and the Activity [27] was 52%. It also gave an Activity [28] of 97%, an Activity [29] of 93% and an Activity [30] of 90%. The Activity [31] was 97%.
